# Source: PubChem BioAssay
# Activity calls are given as the source filed them.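 The calls were made as follows, unless noted: active = GFP response above 150% of the DMSO level; inconclusive = fewer than 70 events counted for a yeast strain; inactive = the rest.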
# Tests used:
# [1] = hit retest on RPL19A-GFP reporter strain – cell-based, S. cerevisiae, flow cytometry, cherry picks, mother/daughter gates, confirmation (AID 2270;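 active = GFP response below 50% of the DMSO control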); conditions: 3 h, at 10 µM, stronger effect = lower value, 100 = same GFP as DMSO wells
# [2] = yeast TOR pathway reporter LAP4-GFP change – cell-based, cherry picks, flow cytometry, mother/daughter gates, confirmation (AID 2271;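 active = GFP response above 150% of the DMSO control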;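 also: ratio of sample to DMSO plate mean so 100% equals DMSO level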); conditions: S. cerevisiae LAP4-GFP strain, 3 h, at 10 µM, stronger effect = higher value, 100 means same as DMSO control
# Procedure, shortened: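 Test system: GFP-fusion yeast strain. Medium: synthetic complete (SC) yeast growth medium. Timing: 3 h treatment at 30 °C with rotation. Measured by: GFP by flow cytometry. Control set: positive rapamycin (400 ng/mL), negative DMSO.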
# [3] = TOR pathway reporter MEP2-GFP, retest of hits – S. cerevisiae, flow cytometry GFP, cherry picks, confirmation (AID 2272;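 active = GFP response above 150% of the DMSO control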;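 also: ratio of well signal to plate DMSO mean so 100% equals DMSO level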); conditions: S. cerevisiae MEP2-GFP strain, 3 h, at 10 µM, stronger effect = higher value
# [4] = yeast AGP1-GFP fluorescence change, single-dose – cell-based, flow cytometry, S. cerevisiae, cherry picks, confirmation (AID 2273);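 also: median GFP channel fluorescence over the whole cell population gate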; conditions: S. cerevisiae AGP1-GFP strain, 3 h, at 10 µM
# [5] = TOR pathway CIT2 reporter hit retest – S. cerevisiae, GFP fusion, cherry picks, mother/daughter gates, confirmation (AID 2274); conditions: S. cerevisiae CIT2-GFP strain, flow cytometry, 3 h, at 10 µM, stronger effect = higher value
# [6] = measured here: daughter cell gate
# [7] = measured here: mother cell gate
# [8] = measured here: daughter cell gate response
# [9] = measured here: mother cell gate response
Compound,GFP response vs DMSO [1],"GFP response vs DMSO [1, 6] [%]","GFP response vs DMSO [1, 7] [%]",GFP response relative to DMSO [2],"GFP response relative to DMSO [2, 8] [%]","GFP response relative to DMSO [2, 9] [%]",GFP response vs DMSO [3],"GFP response, % of DMSO [4]","GFP response, % of DMSO [5]","GFP response, % of DMSO [5, 6] [%]","GFP response, % of DMSO [5, 7] [%]"
CCCn1nc(C(=O)OCC(=O)c2ccc3c(c2)NC(=O)CO3)c2ccccc2c1=O,97.2% (inactive),96.6,96.5,98.2% (inactive),97.5,98.4,105% (inactive),96.3% (inactive),100% (inactive),97.4,101
Cc1ccc(CN2CCSc3sccc3C2=O)cc1,84.4% (inactive),83.1,85.5,142% (inactive),130,145,96.8% (inactive),97.1% (inactive),75.5% (inactive),72.1,76
Cc1c(Br)cc(C(=O)O)c(C)c1C,94.4% (inactive),94.7,88,101% (inactive),101,102,94.7% (inactive),97.1% (inactive),97.3% (inactive),95.6,99.3
O=[N+]([O-])c1cccnc1S(=O)(=O)c1ccccc1,97.6% (inactive),94.7,96.2,114% (inactive),110,112,103% (inactive),102% (inactive),90.1% (inactive),88.4,89.5
O=C(Nc1ccccc1N1CCOCC1)c1ccc([N+](=O)[O-])o1,58.5% (inactive),82.8,47.8,128% (inactive),104,116,90.5% (inactive),87.6% (inactive),63.9% (inactive),77.5,55.2
O=C(COc1ccccc1)Nc1c2c(nn1-c1ccccc1)CS(=O)C2 (stereo unspecified),97.1% (inactive),96.4,96.5,97.7% (inactive),99,96.4,103% (inactive),104% (inactive),98.6% (inactive),97.6,100
CC1=NNC(=O)/C1=C\c1cn(-c2ccccc2)nc1-c1ccccc1,98% (inactive),82.8,95.5,242% (active),164,236,110% (inactive),124% (inactive),115% (inactive),93.7,104
O=C1/C(=C/c2ccccn2)COc2ccccc21,94.2% (inactive),96.4,91.2,135% (inactive),130,134,110% (inactive),95.5% (inactive),94.4% (inactive),99.3,88.2
O=[N+]([O-])c1ccc(Sc2ccccc2Cl)nc1,103% (inactive),104,103,91.9% (inactive),93.6,89.7,112% (inactive),106% (inactive),105% (inactive),106,103
O=C(O)C1Sc2[nH]c(=O)sc2C2c3cc(Br)ccc3OC(=O)C12 (stereo unspecified),96.3% (inactive),97.6,96.8,171% (active),150,200,195% (active),102% (inactive),111% (inactive),108,113
CCc1noc(C)c1C(=O)Nc1nc(-c2cc(C)ccc2C)c(C)s1,103% (inactive),103,103,95% (inactive),95.6,99.3,100% (inactive),94.1% (inactive),106% (inactive),99.7,107
CCNc1nc(-c2ccc(Cl)cc2)cs1,101% (inactive),100,101,93.8% (inactive),97.2,96.2,102% (inactive),97.8% (inactive),104% (inactive),101,106
Cc1nonc1C(=O)N/N=C/c1ccc([N+](=O)[O-])o1,100% (inactive),101,101,111% (inactive),109,113,105% (inactive),106% (inactive),105% (inactive),105,104
CC(C)c1nnc(NC(=O)c2nc(S(=O)(=O)Cc3ccccc3F)ncc2Cl)s1,98.4% (inactive),97.8,99.2,108% (inactive),107,107,110% (inactive),101% (inactive),102% (inactive),102,100
COc1ccc(-c2nc(-c3ccccc3OC)no2)cc1OC,100% (inactive),98.8,98.6,102% (inactive),99.1,104,105% (inactive),91.8% (inactive),94.4% (inactive),95.6,93.2
CCOC(=O)N/C(N)=N/c1nc2ccccc2s1,85.9% (inactive),82.1,86.6,120% (inactive),113,126,102% (inactive),95% (inactive),92.6% (inactive),86.7,93.4

Compound,GFP response vs DMSO [1],"GFP response vs DMSO [1, 6] [%]","GFP response vs DMSO [1, 7] [%]",GFP response relative to DMSO [2],"GFP response relative to DMSO [2, 8] [%]","GFP response relative to DMSO [2, 9] [%]",GFP response vs DMSO [3],"GFP response, % of DMSO [4]","GFP response, % of DMSO [5]","GFP response, % of DMSO [5, 6] [%]","GFP response, % of DMSO [5, 7] [%]"
O=C1C=CC(=O)N1N(c1ccccc1)c1ccccc1,96.2% (inactive),90.7,87.1,209% (active),148,208,127% (inactive),114% (inactive),95.9% (inactive),88.9,79.8
COc1cc(/C=C2\N=C(C)OC2=O)cc(Cl)c1OC(C)=O,107% (inactive),109,102,117% (inactive),115,118,105% (inactive),99.8% (inactive),108% (inactive),112,103
CC(=O)Nc1ccc(Nc2cc(C)nc3c(-c4ccc(Cl)cc4)c(C)nn23)cc1,94.6% (inactive),94.4,95.8,94.1% (inactive),92.8,95.1,100% (inactive),95% (inactive),105% (inactive),105,104
Cc1cc(C)c2sc(NC(=O)C3=COCCO3)nc2c1,95.8% (inactive),95.5,97.9,94.2% (inactive),95,96.5,99.5% (inactive),92.5% (inactive),102% (inactive),104,101
CCNC(=O)/C(C#N)=C/c1c(N2CCN(Cc3ccc4c(c3)OCO4)CC2)nc2c(C)cccn2c1=O,101% (inactive),99.2,103,99.8% (inactive),97.2,101,102% (inactive),100% (inactive),104% (inactive),101,104
COCCCN(C(=O)c1ccco1)c1nc(-c2cc(OC)ccc2OC)cs1,95.8% (inactive),96.4,94,98.9% (inactive),96,100,112% (inactive),98.4% (inactive),100% (inactive),103,99.3
COc1cc(NC(=O)c2oc3ccccc3c2C)ccc1NC(=O)c1ccco1,98% (inactive),97.8,98.4,97.7% (inactive),99,100,110% (inactive),102% (inactive),98.6% (inactive),97.6,99.3
CCn1c(=O)c(C(=O)NCCc2ccccc2)c(O)c2ccccc21,98.5% (inactive),99.8,98.8,95.3% (inactive),96,97.4,103% (inactive),108% (inactive),98.6% (inactive),99.3,98.2
COc1ccc(C(=O)Oc2ccc(/C=N/NC(=O)c3ccccc3OC)cc2[N+](=O)[O-])cc1,102% (inactive),103,101,87.2% (inactive),87.8,86.7,104% (inactive),101% (inactive),104% (inactive),104,100
CC(=O)c1ccc(N2CCN(C(=O)c3ccc(Br)cc3)CC2)c(F)c1,111% (inactive),95.4,110,160% (active),117,160,117% (inactive),115% (inactive),111% (inactive),88.1,104
O=C(OCC(=O)N1CCN(C(=O)c2ccco2)CC1)c1cc(-c2ccc(Cl)c(Cl)c2Cl)nc2ccccc12,90.1% (inactive),89.1,89,97.9% (inactive),99.2,104,117% (inactive),116% (inactive),115% (inactive),105,107
CCN1C(=O)/C(=C\C(=O)c2cccs2)c2cc(Br)ccc21,97.6% (inactive),96.7,97.2,144% (inactive),128,140,104% (inactive),94.5% (inactive),99.3% (inactive),104,92.1
Cc1cc(-c2csc3nc[nH]c(=S)c23)cc(C)c1C,96.3% (inactive),98.1,95,112% (inactive),114,109,127% (inactive),118% (inactive),106% (inactive),110,104
O=C(CSc1ccc(-c2ccccn2)nn1)N1CCCCC1,99.9% (inactive),100,99,101% (inactive),101,101,99.5% (inactive),103% (inactive),99.3% (inactive),100,96.8
O=C(NCCO)c1c(O)c2cccc3c2n(c1=O)CC3,99.3% (inactive),99.2,99.4,92.6% (inactive),94.1,94.2,97.8% (inactive),101% (inactive),97.8% (inactive),96.5,96.6
